Data on three compounds can be found in PMC13601514 (Nature Communications, 2026).

“Also recorded” adds a separate entry of the source.

For one assay, the system named is U266 MM cells. Briefly: Cyto-ID autophagy assay. In kind it is cell-based, Human. The conditions noted are these: U266, 1 μM. The method, boiled down:
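U266 cells exposed to 1 μM test compound or vehicle for 6 h at 37 °C, washed, then stained 30 min in the dark with Cyto-ID Green plus DAPI (100 ng/ml) in 1% FBS assay buffer. Flow cytometry gave MFI and % Cyto-ID+ in live singlet cells. Confocal imaging (Hoechst/Cyto-ID) gave mean cytoplasmic intensity per group, compared by Kruskal–Wallis.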

For a further assay, the system named is ULK3. Briefly: Immunoblot in U266 MM cells. The conditions noted are these: 6 h. In kind it is cell-based, Human. The method, boiled down: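 Lysates quantified by BCA; 30 μg protein run on 10–15% SDS-PAGE (100 V, 2 h) and transferred to PVDF. Membranes blocked 1 h in TBST with 5% milk/5% BSA, probed overnight at 4 °C with primary (1:1000), then HRP secondary (1:1000). ECL detection; densitometry values annotated on the blot.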

Assay [1] has as its system MM cells (5TGM1, 8226, and U266). Briefly: MTS assay on MM cells. In kind it is cell-based. In a few lines:
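MM lines grown at 37 °C in RPMI 1640 with 10% heat-inactivated FBS plus pen/strep and plated at 2 × 10^5 cells/mL (96-well) or 3 × 10^5 cells/mL (384-well). Exposed to test compound or vehicle (HPβCD or DMSO) for 48 h. MTS absorbance read at 490 nm after 2 h at 37 °C; mean of technical replicates; three independent experiments.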
In general terms: Tetrazolium assays rely on reduction of a dye to a coloured formazan, in cell work by metabolically active cells.

For `Cc1sc2c(c1C)C(c1ccc(Cl)cc1)=N[C@@H](CC(=O)OC(C)(C)C)c1nnc(C)n1-2` [JQ1], the “autophagy (Cyto-ID)” value in the assay on U266 MM cells is listed as “had no effect; also recorded: did not impact autophagy”. On to `Cc1[nH]c(/C=C2\C(=O)Nc3ccccc32)c(C)c1CCC(=O)O` [SU6668], for which the ULK3 protein levels result with ULK3 is “does not impact”. Take `N#CC[C@H](C1CCCC1)n1cc(-c2ncnc3[nH]ccc23)cn1` [ruxolitinib]: in assay [1], the “cell survival in vitro” value is recorded as “had no effect; also recorded: not affected”.
